ChEMBL document CHEMBL1165965, “Synthesis and structure-activity relationships of 1,2,3,4-tetrahydropyrido[2,3-b]pyrazines as potent and selective inhibitors of the anaplastic lymphoma kinase” (Bioorg Med Chem, 2010)

How the values were obtained:
[1] = molecular target: Serine/threonine-protein kinase 33 (Homo sapiens) (UniProt Q9BYT3); test: Inhibition of STK33 at 1 uM
[2] = molecular target: Macrophage colony-stimulating factor 1 receptor (Homo sapiens) (UniProt P07333); test: Inhibition of CSF1R at 1 uM
In short: (§1)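 Single-concentration screen using Ambit Bioscience KINOMEscan technology across a panel of 250–400 kinases. Per-kinase inhibition from this screen was summarized as S(90), the fraction of kinases inhibited by more than 90%.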

[3] = molecular target: Activin receptor type-2A (Homo sapiens) (UniProt P27037); test: Inhibition of ACVR2A at 1 uM
In short: (§2)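 Ambit KINOMEscan screen at a single concentration across a 250–400 kinase panel, recorded as percent inhibition. Selectivity was expressed as S(90), the fraction of kinases inhibited >90%.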

[4] = molecular target: Tyrosine-protein kinase JAK1 (Homo sapiens) (UniProt P23458); test: Inhibition of JAK1 JH2 pseudokinase domain at 1 uM
In short: (§3)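 Single-concentration screen on the Ambit KINOMEscan platform, run against a panel of 250–400 kinases. Per-kinase inhibition was also summarized as S(90), the fraction of kinases inhibited by more than 90%.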

[5] = molecular target: T1, Membrane-associated tyrosine- and threonine-specific cdc2-inhibitory kinase (Homo sapiens) (UniProt Q99640); test: Inhibition of PKMYT1 at 1 uM
T1 sequence (whole entry): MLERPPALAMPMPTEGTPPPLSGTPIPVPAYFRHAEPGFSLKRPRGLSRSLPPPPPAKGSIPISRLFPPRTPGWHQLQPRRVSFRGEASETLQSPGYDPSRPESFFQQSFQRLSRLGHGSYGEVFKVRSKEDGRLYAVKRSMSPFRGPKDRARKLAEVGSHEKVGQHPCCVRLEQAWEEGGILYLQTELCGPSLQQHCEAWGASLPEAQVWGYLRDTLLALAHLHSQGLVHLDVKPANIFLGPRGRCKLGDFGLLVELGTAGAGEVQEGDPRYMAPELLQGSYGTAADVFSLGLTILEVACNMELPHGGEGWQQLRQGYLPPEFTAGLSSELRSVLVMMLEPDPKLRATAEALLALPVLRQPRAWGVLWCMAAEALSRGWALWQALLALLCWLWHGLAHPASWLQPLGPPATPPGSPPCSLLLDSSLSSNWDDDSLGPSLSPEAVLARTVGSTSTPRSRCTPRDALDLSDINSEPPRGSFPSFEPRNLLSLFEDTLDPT

[6] = molecular target: Serine/threonine-protein kinase PAK 5 (Homo sapiens) (UniProt Q9P286); test: Inhibition of PAK7 at 1 uM
[7] = molecular target: Serine/threonine-protein kinase PAK 6 (Homo sapiens) (UniProt Q9NQU5); test: Inhibition of PAK6 at 1 uM
[8] = molecular target: Interferon-induced, double-stranded RNA-activated protein kinase (Homo sapiens) (UniProt P19525); test: Inhibition of PRKR at 1 uM
[9] = molecular target: T2, Tyrosine-protein kinase Tec (Homo sapiens) (UniProt P42680); test: Inhibition of TEC at 1 uM
T2 sequence (whole entry): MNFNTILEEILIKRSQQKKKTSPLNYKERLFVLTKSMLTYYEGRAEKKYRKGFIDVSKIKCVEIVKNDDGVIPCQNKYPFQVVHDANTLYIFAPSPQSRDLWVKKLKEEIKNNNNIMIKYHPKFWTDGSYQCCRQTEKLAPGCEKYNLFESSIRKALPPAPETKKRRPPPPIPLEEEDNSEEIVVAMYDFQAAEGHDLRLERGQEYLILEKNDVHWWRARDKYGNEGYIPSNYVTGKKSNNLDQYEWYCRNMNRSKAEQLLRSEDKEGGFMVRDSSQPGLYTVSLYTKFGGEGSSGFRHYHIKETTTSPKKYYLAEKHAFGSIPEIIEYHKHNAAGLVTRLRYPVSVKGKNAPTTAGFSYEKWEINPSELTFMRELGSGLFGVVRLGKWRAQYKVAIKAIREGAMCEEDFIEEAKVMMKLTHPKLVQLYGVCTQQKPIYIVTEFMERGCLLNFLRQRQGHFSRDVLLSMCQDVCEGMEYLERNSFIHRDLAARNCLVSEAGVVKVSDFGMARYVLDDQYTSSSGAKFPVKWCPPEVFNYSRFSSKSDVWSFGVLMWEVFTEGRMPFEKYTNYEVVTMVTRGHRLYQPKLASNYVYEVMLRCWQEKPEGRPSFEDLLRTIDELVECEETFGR

[10] = molecular target: Calcium/calmodulin-dependent protein kinase type 1 (Homo sapiens) (UniProt Q14012); test: Inhibition of CAMK1 at 1 uM; in short: as §2
[11] = molecular target: Calcium/calmodulin-dependent protein kinase type II subunit beta (Homo sapiens) (UniProt Q13554); test: Inhibition of CAMK2B at 1 uM; in short: as §2
[12] = molecular target: Cyclin-dependent kinase 18 (Homo sapiens) (UniProt Q07002); test: Inhibition of PCTK3 at 1 uM
[13] = molecular target: T3, Mitogen-activated protein kinase 12 (Homo sapiens) (UniProt P53778); test: Inhibition of p38-gamma at 1 uM
T3 sequence (whole entry): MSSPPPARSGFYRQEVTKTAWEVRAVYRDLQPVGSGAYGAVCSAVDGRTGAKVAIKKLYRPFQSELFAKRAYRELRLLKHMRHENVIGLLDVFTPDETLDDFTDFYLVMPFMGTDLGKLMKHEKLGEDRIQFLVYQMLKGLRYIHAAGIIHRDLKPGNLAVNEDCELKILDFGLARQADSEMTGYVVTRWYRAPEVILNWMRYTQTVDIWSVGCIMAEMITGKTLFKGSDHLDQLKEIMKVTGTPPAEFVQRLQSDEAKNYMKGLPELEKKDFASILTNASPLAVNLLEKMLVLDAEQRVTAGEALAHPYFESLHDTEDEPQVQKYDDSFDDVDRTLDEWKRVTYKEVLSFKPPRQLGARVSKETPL

[14] = molecular target: Cyclin-dependent kinase 8 (Homo sapiens) (UniProt P49336); test: Inhibition of CDK8 at 1 uM
[15] = test system: Proto-oncogene tyrosine-protein kinase receptor Ret (Homo sapiens), P07949 [M918T]; test: Inhibition of RET M918T mutant at 1 uM
[16] = molecular target: Receptor tyrosine-protein kinase erbB-4 (Homo sapiens) (UniProt Q15303); test: Inhibition of ERBB4 at 1 uM; in short: as §1
[17] = molecular target: Ribosomal protein S6 kinase alpha-1 (Homo sapiens) (UniProt Q15418); test: Inhibition of RPS6KA1 N-terminal domain1 at 1 uM
[18] = molecular target: Tyrosine-protein kinase Fer (Homo sapiens) (UniProt P16591); test: Inhibition of FER at 1 uM; in short: as §1
[19] = molecular target: Ephrin type-A receptor 5 (Homo sapiens) (UniProt P54756); test: Inhibition of EPHA5 at 1 uM; in short: as §1
[20] = molecular target: Mast/stem cell growth factor receptor Kit (Homo sapiens) (UniProt P10721); test: Inhibition of KIT at 1 uM; in short: as §3
[21] = molecular target: Epidermal growth factor receptor (Homo sapiens) (UniProt P04626+P00533+Q15303+P21860); test: Inhibition of EGFR S752-I759del mutant at 1 uM; assay type: protein assay; in short: as §1

Sequence of Cyclin-dependent kinase 8 (Homo sapiens) (P49336 whole entry): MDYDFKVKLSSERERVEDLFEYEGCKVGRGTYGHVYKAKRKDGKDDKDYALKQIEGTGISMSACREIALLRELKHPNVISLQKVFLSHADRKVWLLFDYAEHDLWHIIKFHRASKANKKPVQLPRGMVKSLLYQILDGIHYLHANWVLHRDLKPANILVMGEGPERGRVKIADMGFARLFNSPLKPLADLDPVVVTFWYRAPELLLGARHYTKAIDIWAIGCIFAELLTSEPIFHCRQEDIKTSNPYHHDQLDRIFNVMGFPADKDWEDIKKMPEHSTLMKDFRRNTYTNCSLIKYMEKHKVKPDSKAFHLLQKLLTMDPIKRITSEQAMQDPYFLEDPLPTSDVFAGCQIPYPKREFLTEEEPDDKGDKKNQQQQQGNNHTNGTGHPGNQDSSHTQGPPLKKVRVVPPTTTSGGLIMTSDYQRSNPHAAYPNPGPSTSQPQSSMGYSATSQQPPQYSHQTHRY
Sequence of Proto-oncogene tyrosine-protein kinase receptor Ret (Homo sapiens), P07949 [M918T] (P07949 whole entry M918T): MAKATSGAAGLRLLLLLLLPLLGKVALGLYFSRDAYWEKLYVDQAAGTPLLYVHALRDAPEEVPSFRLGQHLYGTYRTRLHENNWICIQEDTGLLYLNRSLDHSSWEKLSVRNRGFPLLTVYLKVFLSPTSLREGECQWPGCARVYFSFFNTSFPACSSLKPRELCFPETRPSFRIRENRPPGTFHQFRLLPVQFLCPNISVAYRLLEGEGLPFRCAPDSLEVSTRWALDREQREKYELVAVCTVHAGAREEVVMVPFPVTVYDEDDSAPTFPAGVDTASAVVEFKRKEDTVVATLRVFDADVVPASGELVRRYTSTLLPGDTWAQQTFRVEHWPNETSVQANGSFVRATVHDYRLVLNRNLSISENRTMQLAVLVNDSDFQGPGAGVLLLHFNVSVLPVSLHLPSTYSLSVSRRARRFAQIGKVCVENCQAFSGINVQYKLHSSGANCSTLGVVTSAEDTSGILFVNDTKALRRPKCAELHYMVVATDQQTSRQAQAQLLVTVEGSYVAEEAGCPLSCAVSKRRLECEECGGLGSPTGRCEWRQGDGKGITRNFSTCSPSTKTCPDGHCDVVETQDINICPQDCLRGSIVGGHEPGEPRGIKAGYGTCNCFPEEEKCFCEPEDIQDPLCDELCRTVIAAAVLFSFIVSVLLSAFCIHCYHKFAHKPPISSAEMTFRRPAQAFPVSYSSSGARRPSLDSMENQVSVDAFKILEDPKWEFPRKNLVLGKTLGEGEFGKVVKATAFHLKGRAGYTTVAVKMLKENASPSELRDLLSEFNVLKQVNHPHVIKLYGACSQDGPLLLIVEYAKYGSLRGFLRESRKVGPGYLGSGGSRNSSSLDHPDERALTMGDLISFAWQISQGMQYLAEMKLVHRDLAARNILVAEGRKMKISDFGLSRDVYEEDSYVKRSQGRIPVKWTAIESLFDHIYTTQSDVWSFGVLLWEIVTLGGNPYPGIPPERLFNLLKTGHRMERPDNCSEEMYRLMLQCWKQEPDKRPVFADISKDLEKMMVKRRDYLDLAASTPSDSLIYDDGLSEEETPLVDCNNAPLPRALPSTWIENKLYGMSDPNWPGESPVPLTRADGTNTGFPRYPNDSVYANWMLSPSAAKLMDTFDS
Sequence of Receptor tyrosine-protein kinase erbB-4 (Homo sapiens) (Q15303 whole entry, the tested form may be a part): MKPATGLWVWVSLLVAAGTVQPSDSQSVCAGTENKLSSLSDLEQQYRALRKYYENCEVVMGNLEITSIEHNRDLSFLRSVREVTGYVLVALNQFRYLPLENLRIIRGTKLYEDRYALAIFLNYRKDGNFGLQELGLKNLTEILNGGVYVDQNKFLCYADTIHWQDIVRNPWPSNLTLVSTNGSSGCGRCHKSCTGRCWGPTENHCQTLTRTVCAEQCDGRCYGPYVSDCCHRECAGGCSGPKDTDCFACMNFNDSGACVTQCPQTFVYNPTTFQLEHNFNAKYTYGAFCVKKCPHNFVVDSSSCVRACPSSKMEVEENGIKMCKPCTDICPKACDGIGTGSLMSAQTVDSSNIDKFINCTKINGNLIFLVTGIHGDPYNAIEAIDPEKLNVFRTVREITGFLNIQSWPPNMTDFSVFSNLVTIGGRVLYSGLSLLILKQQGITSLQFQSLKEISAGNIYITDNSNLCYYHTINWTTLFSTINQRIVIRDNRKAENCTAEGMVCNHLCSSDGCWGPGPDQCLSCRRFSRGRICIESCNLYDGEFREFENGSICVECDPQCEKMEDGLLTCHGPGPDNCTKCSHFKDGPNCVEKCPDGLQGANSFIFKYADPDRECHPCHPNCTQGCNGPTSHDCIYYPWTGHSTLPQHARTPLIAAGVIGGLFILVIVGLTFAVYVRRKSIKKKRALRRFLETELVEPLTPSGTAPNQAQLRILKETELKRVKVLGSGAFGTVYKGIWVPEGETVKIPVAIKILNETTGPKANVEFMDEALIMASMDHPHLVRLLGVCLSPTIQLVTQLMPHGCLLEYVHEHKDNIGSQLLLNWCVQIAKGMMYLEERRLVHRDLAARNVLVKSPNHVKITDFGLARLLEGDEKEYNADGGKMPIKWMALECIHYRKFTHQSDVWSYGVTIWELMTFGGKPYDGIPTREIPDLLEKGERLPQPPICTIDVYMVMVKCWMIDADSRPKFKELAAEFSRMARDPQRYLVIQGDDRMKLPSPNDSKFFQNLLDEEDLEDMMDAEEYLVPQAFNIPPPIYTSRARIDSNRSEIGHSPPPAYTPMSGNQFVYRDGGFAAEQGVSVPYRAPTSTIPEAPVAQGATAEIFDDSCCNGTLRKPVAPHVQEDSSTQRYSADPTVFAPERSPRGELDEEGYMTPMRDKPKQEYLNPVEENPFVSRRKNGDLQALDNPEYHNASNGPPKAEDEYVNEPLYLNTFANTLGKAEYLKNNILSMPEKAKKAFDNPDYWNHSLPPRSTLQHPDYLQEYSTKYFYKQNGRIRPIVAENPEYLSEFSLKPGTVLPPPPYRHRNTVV
Sequence of Serine/threonine-protein kinase 33 (Homo sapiens) (Q9BYT3 whole entry, looked up): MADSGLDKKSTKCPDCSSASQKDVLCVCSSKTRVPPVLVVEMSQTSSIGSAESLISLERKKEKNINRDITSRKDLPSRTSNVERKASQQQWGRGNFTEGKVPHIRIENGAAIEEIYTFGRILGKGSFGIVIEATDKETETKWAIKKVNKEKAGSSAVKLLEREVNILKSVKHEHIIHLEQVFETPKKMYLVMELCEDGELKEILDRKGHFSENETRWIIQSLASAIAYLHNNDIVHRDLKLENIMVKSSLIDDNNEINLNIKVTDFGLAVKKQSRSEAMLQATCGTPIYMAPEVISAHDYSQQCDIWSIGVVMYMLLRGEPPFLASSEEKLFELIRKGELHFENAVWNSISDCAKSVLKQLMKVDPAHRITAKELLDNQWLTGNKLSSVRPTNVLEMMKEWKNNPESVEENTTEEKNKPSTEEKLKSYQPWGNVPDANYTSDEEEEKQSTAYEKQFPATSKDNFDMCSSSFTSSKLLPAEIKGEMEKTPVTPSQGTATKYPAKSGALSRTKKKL
Sequence of Interferon-induced, double-stranded RNA-activated protein kinase (Homo sapiens) (P19525 whole entry): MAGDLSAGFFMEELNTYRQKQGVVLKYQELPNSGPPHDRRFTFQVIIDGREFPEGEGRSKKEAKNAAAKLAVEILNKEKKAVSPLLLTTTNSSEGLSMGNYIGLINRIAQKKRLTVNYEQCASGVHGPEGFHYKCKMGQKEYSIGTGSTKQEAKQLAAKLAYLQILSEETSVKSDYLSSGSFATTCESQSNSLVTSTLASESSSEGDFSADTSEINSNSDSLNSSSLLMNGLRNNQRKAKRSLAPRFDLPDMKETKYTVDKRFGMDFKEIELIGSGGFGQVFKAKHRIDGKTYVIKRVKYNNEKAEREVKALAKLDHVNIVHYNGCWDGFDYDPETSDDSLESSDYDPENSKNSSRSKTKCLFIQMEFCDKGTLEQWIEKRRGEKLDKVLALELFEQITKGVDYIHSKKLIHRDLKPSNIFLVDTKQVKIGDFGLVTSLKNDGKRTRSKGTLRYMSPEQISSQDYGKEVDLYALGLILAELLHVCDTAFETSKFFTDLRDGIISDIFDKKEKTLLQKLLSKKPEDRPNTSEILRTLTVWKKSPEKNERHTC
Sequence of Cyclin-dependent kinase 18 (Homo sapiens) (Q07002 whole entry): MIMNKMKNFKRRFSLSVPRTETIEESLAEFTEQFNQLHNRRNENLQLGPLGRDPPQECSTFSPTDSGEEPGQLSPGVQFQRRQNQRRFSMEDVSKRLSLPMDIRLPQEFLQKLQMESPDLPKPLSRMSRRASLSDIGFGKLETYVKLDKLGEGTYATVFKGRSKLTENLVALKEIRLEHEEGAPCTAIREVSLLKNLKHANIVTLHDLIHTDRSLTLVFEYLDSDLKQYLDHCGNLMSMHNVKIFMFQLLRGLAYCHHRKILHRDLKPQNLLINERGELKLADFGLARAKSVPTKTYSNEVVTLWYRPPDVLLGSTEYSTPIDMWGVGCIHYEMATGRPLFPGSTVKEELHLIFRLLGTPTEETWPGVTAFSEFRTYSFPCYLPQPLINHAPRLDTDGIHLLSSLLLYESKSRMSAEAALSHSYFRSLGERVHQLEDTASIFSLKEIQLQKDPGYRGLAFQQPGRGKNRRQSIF
Sequence of Activin receptor type-2A (Homo sapiens) (P27037 whole entry): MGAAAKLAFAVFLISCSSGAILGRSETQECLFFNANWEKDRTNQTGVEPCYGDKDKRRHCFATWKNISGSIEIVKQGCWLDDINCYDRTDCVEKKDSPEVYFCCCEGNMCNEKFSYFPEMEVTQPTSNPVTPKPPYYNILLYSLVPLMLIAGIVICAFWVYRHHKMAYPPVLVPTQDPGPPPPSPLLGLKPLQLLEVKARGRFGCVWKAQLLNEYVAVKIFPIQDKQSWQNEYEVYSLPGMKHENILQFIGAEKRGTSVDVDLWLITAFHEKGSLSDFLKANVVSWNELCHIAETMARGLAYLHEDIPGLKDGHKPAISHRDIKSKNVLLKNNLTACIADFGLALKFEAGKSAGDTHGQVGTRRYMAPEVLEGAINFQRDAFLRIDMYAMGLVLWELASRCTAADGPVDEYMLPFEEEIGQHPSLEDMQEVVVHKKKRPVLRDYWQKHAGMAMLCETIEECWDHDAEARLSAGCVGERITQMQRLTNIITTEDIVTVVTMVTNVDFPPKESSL

| Compound | inhibition [1] [%] | inhibition [2] [%] | inhibition [3] [%] | inhibition [4] [%] | inhibition [5] [%] | inhibition [6] [%] | inhibition [7] [%] | inhibition [8] [%] | inhibition [9] [%] | inhibition [10] [%] | inhibition [11] [%] | inhibition [12] [%] | inhibition [13] [%] | inhibition [14] [%] | inhibition [16] [%] | inhibition [17] [%] | inhibition [18] [%] | inhibition [19] [%] | inhibition [20] [%] | inhibition [21] [%] | other results |
| --- | --- | --- | --- | --- | --- | --- | --- | --- | --- | --- | --- | --- | --- | --- | --- | --- | --- | --- | --- | --- | --- |
| COC1CCN(C(=O)c2ccc(-c3cnc4c(c3)N(Cc3cc(Cl)ccc3C(F)(F)F)CCN4)cc2)CC1 |  | 74.2 | < 50 | < 50 | < 50 | < 50 | < 50 | < 50 |  | < 50 | < 50 |  | < 50 |  | < 50 | < 50 | < 50 | < 50 | < 50 | < 50 |  |
| O=C(c1ccc(-c2cnc3c(c2)N(Cc2cc(Cl)ccc2C(F)(F)F)CCN3)cc1)N1CCCCC1 |  | < 50 | < 50 | < 50 | < 50 | < 50 | < 50 | < 50 |  | < 50 | < 50 |  | < 50 |  | < 50 | < 50 | < 50 | < 50 | < 50 | < 50 |  |
| O=C(O)c1ccc(-c2cnc3c(c2)N(Cc2cc(Cl)ccc2C(F)(F)F)CCN3)cc1 |  | < 50 | < 50 | < 50 | < 50 | < 50 | < 50 | < 50 |  | < 50 | < 50 |  | < 50 |  | < 50 | < 50 | < 50 | < 50 | < 50 | < 50 |  |
| O=C(c1ccc(-c2cnc3c(c2)N(Cc2cc(Cl)ccc2C(F)(F)F)CCN3)cc1)N1CCC(N2CCCC2)CC1 | 79.8 | 96.6 | < 50 | < 50 | < 50 | < 50 | < 50 | < 50 |  | < 50 | < 50 |  | < 50 |  | < 50 | < 50 | < 50 | < 50 | 89.5 | < 50 |  |

Second part, led by results:

| inhibition [1] [%] | inhibition [2] [%] | inhibition [3] [%] | inhibition [4] [%] | inhibition [5] [%] | inhibition [6] [%] | inhibition [7] [%] | inhibition [8] [%] | inhibition [9] [%] | inhibition [10] [%] | inhibition [11] [%] | inhibition [12] [%] | inhibition [13] [%] | inhibition [14] [%] | inhibition [16] [%] | inhibition [17] [%] | inhibition [18] [%] | inhibition [19] [%] | inhibition [20] [%] | inhibition [21] [%] | Compound | other results |
| --- | --- | --- | --- | --- | --- | --- | --- | --- | --- | --- | --- | --- | --- | --- | --- | --- | --- | --- | --- | --- | --- |
| < 50 | 88 | < 50 | < 50 | < 50 | < 50 | < 50 | < 50 | < 50 | < 50 | < 50 | < 50 | < 50 | < 50 | < 50 | < 50 | < 50 | < 50 | 87 | < 50 | CN1CCN(c2ccc(-c3cnc4c(c3)N(Cc3cc(Cl)ccc3Cl)CCN4)cn2)CC1 | inhibition [15]: < 50% |
| < 50 | 88 | < 50 | < 50 | < 50 | < 50 | < 50 | < 50 | < 50 | < 50 | < 50 | < 50 | < 50 | < 50 | < 50 | < 50 | < 50 | < 50 | < 50 | < 50 | CN1CCN(c2ccc(-c3cnc4c(c3)N(Cc3cc(Cl)ccc3C(F)(F)F)CCN4)cn2)CC1 | inhibition [15]: < 50% |
| < 50 | 99 | < 50 | < 50 | < 50 | < 50 | < 50 | < 50 | < 50 | < 50 | < 50 | < 50 | < 50 | < 50 | < 50 | < 50 | 97 | < 50 | 96 | < 50 | FC(F)(F)c1ccc(Cl)cc1CN1CCNc2ncc(-c3ccnc(N4CCNCC4)c3)cc21 | inhibition [15]: 67% |
| < 50 | 93 | < 50 | < 50 | < 50 | < 50 | < 50 | < 50 | < 50 | < 50 | < 50 | < 50 | < 50 | < 50 | < 50 | < 50 | < 50 | < 50 | 75 | < 50 | CC(=O)N1CCN(c2cc(-c3cnc4c(c3)N(Cc3cc(Cl)ccc3C(F)(F)F)CCN4)ccn2)CC1 | inhibition [15]: < 50% |
| < 50 | 96 | < 50 | < 50 | < 50 | < 50 | < 50 | < 50 | < 50 | < 50 | < 50 | < 50 | < 50 | < 50 | < 50 | < 50 | < 50 | < 50 | 73 | < 50 | CN1CCN(c2ccc(-c3cnc4c(c3)N(Cc3c(F)ccc(F)c3Cl)CCN4)cn2)CC1 | inhibition [15]: < 50% |
